pIC50: −log10 of the molar value. Active and inactive are the calls of the source. The rule behind the calls is not given here.
Columns and labels:
[1] = target: RAC-beta serine/threonine-protein kinase (Homo sapiens, UniProt P31751); experiment: Inhibition of Akt2 (unknown origin)
[2] = target: Interleukin-1 receptor-associated kinase 1 (Homo sapiens, UniProt P51617); experiment: Inhibition of IRAK1 (unknown origin)
[3] = target: Serine/threonine-protein kinase Nek3 (Homo sapiens, UniProt P51956); experiment: Inhibition of NEK3 (unknown origin)
Chain of Serine/threonine-protein kinase Nek3 (P51956 whole entry): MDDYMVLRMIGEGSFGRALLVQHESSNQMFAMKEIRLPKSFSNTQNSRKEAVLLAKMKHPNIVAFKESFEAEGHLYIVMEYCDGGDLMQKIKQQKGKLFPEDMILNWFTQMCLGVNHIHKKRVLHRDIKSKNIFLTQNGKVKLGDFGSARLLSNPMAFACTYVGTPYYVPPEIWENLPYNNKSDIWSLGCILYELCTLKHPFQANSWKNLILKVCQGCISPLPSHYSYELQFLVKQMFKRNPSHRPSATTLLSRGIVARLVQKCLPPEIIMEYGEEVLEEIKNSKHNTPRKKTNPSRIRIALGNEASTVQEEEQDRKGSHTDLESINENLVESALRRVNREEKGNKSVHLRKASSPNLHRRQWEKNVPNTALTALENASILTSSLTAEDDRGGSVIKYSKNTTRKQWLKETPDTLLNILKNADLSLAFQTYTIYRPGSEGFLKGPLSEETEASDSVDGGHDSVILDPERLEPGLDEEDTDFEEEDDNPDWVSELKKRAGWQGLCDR

[4] = target: Serine/threonine-protein kinase D2 (Homo sapiens, UniProt Q9BZL6); experiment: Inhibition of PKD2 (unknown origin)
Chain of Serine/threonine-protein kinase D2 (Q9BZL6 whole entry): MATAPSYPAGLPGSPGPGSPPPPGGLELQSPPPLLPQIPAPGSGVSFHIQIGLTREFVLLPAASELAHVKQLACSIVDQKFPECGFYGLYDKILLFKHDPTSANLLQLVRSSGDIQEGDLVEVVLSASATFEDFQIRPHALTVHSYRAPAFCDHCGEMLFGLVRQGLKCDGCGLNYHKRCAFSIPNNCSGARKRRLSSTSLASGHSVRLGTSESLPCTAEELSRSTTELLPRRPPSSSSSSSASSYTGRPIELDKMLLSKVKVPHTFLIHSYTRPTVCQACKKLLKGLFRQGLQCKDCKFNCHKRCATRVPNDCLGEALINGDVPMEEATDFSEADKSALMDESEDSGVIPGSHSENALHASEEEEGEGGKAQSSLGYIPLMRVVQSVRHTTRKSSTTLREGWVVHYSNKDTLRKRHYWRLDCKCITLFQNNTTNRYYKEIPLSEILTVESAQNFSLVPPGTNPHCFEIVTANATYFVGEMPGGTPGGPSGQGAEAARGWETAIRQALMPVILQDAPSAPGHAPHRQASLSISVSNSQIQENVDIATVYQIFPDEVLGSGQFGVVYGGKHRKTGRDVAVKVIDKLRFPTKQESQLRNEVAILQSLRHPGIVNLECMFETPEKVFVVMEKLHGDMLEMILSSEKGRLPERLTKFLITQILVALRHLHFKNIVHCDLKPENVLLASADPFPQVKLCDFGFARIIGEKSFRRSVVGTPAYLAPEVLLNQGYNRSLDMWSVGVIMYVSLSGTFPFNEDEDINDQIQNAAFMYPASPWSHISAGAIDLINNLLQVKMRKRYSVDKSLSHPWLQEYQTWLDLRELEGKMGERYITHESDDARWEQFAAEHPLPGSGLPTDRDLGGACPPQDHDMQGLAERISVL

[5] = test system: FaDu; experiment: Antitumor activity against human FaDu cells harboring SMAD4 del/TP53 R248L/CDKN2A mutant xenografted in mouse assessed as tumor growth inhibition at 2.5 mg/kg, po; format: functional; settings: read-out: TGI
Method in brief: (§1)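 Single-agent dose ranging in human tumor xenograft mice at 2.5, 5 or 10 mg/kg oral. Tumor volume was measured by caliper as (L×W×W)/2. %TGI = 100×[1 − AUC(treatment/d)/AUC(vehicle/d)] from the fitted growth curve per dose group, relative to vehicle.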

[6] = test system: 537-mel; experiment: Antitumor activity against human 537-mel cells harboring PTEN null mutation xenografted in mouse assessed as tumor growth inhibition at 2.5 mg/kg, po; format: functional; settings: read-out: TGI
Method in brief: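 Mice carrying human tumor xenografts dosed orally once daily for 21 consecutive days. Tumor volume measured by calipers as (L×W×W)/2. %TGI = 100×[1 − AUC(treatment/day)/AUC(vehicle/day)], using the area under the fitted growth curve relative to vehicle.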

[7] = test system: A549; experiment: Antitumor activity against human A549 cells harboring KRAS G12S/LKB1Q37/SMARCA4 Q729/CDKN2A mutant xenografted in mouse assessed as tumor growth inhibition at 5 mg/kg, po; format: functional; settings: read-out: TGI; method in brief: as §1
[8] = test system: A375.X1; experiment: Antitumor activity against human A375.X1 cells xenografted in mouse assessed as reduction in ERK phosphorylation at 1 to 10 mg/kg, po by Western blot analysis; format: functional, organism-based; settings: dose 1-10 mg/kg, time 74-96 hrs, TDE = time-dependent effect
Method in brief: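 A375.X1 xenograft mice were dosed orally at 1, 3, 5 or 10 mg/kg once daily for 3 days. Tumors were collected 2, 8 and 24 h after the last dose, pulverized frozen and resolved by 4–12% SDS-PAGE. p-ERK1/2 and t-ERK1/2 were measured by Western blot and quantified by band intensity, relative to vehicle-treated mice (0 h).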

[9] = test system: COLO-829; experiment: Antiproliferative activity against human COLO-829 cells assessed as reduction in cell viability incubated for 96 hrs in presence of 4-(2-(1H-indazol-4-yl)-6-((4-(methylsulfonyl)piperazin-1-yl)methyl)thieno[3,2-d]pyrimidin-4-yl)morpholine; format: functional, cell-based
[10] = Antiproliferative activity against human Mel 928 cells assessed reduction in cell viability incubated for 4 days in presence of 4-(2-(1H-indazol-4-yl)-6-((4-(methylsulfonyl)piperazin-1-yl)methyl)thieno[3,2-d]pyrimidin-4-yl)morpholine by celltiter-glo assay; format: functional; settings: time 4 day
Method in brief: (§2)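 4-day CellTiter-Glo viability read-out on melanoma lines, cells exposed to increasing concentrations of each inhibitor alone and in combination.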

[11] = test system: COLO-829; experiment: Antiproliferative activity against human COLO-829 cells assessed reduction in cell viability incubated for 4 days in presence of 4-(2-(1H-indazol-4-yl)-6-((4-(methylsulfonyl)piperazin-1-yl)methyl)thieno[3,2-d]pyrimidin-4-yl)morpholine by celltiter-glo assay; format: functional; settings: time 4 day; method in brief: as §2
[12] = test system: MeWo; experiment: Antiproliferative activity against human MeWo cells assessed reduction in cell viability incubated for 4 days in presence of 4-(2-(1H-indazol-4-yl)-6-((4-(methylsulfonyl)piperazin-1-yl)methyl)thieno[3,2-d]pyrimidin-4-yl)morpholine by celltiter-glo assay; format: functional; settings: time 4 day; method in brief: as §2
[13] = test system: 888-mel; experiment: Inhibition of PI3K/MEK signaling pathway in human 888-mel cells assessed as decrease in AKT phosphorylation by incubated for 24 hrs by Western blot analysis; format: cell-based
[14] = test system: DLD-1; experiment: Antitumor activity against human DLD-1 cells xenografted in mouse assessed as tumor growth inhibition at 10 mg/kg, po administered every third day for 21 days; format: functional; settings: DLD-1, 504 h, time 21 day, read-out: TGI
Method in brief: (§3)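 Human tumor xenografts in mice. Drugs given orally, as single agents or combined with the PI3K inhibitor. Schedules were daily (QD) or every third day (Q3D) over 21 days. Tumor volume was measured by caliper as (L×W×W)/2. %TGI = 100×[1 − AUC(treatment/d)/AUC(vehicle/d)] from fitted growth curves, with group means. Tumor lysates were immunoblotted for pS6.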

[15] = test system: NCI-H2122; experiment: Antitumor activity against human NCI-H2122 cells xenografted in mouse assessed as tumor growth inhibition at 20 mg/kg, po administered once a day for 21 days in presence of 4-(2-(1H-indazol-4-yl)-6-((4-(methylsulfonyl)piperazin-1-yl)methyl)thieno[3,2-d]pyrimidin-4-yl)morpholine; format: functional; settings: NCI-H2122, 504 h, time 21 day, read-out: TGI
Method in brief: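 Mice bearing NCI-H2122 xenografts were given MEK inhibitor, PI3K inhibitor, or both, orally once daily for 21 consecutive days at the doses labeled. Caliper tumor volumes were calculated as (L×W×W)/2. %TGI was derived from the AUC of the fitted growth curve per day relative to vehicle.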

[16] = test system: A2058; experiment: Antitumor activity against human A2058 cells xenografted in mouse assessed as tumor growth inhibition at 20 mg/kg, po administered every third day for 21 days; format: functional; settings: A2058, 504 h, time 21 day, read-out: TGI; method in brief: as §3
[17] = test system: DLD-1; experiment: Antitumor activity against human DLD-1 cells xenografted in mouse assessed as tumor growth inhibition at 15 mg/kg, po administered once a day for 21 days in presence of 4-(2-(1H-indazol-4-yl)-6-((4-(methylsulfonyl)piperazin-1-yl)methyl)thieno[3,2-d]pyrimidin-4-yl)morpholine; format: functional; settings: DLD-1, 504 h, time 21 day, read-out: TGI; method in brief: as §3
[18] = test system: NCI-H2122; experiment: Antitumor activity against human NCI-H2122 cells xenografted in mouse assessed as tumor growth inhibition at 15 mg/kg, po administered every third day for 21 days in presence of 4-(2-(1H-indazol-4-yl)-6-((4-(methylsulfonyl)piperazin-1-yl)methyl)thieno[3,2-d]pyrimidin-4-yl)morpholine; format: functional; settings: NCI-H2122, 504 h, time 21 day, read-out: TGI
Method in brief: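 Dosing was oral, every third day (Q3D) across 21 days, with single agents or the MEK plus PI3K combination in NCI-H2122 xenograft mice. Tumor volume was calculated as (L×W×W)/2 from caliper measurements. %TGI was derived from fitted-curve AUC per day relative to vehicle, with body weight monitored.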

[19] = test system: 888-mel; experiment: Upregulation of Bim level in human 888-mel cells incubated for 24 hrs by immunoblotting analysis; format: functional, cell-based
[20] = test system: A2058; experiment: (§4) Antitumor activity against human A2058 cells harboring BRAF V600E/PTEN deletion mutant xenografted in mouse assessed as suppression of AKT phosphorylation at 15 mg/kg, po administered every third day for 21 days and measured after 72 hrs post dose by Western blot analysis; format: functional, organism-based; settings: time 576.0 hrs
[21] = test system: A2058; experiment: Antitumor activity against human A2058 cells harboring BRAF V600E/PTEN deletion mutant xenografted in mouse assessed as suppression of S6 phosphorylation at 15 mg/kg, po administered every third day for 21 days and measured after 72 hrs post dose by Western blot analysis; format: functional, organism-based; settings: time 576.0 hrs
[22] = test system: A2058; experiment: as §4, with “decrease in cyclin D1 level” for “suppression of AKT phosphorylation”, “dose in presence of 4-(2-(1H-indazol-4-yl)-6-((4-(methylsulfonyl)piperazin-1-yl)methyl)thieno[3,2-d]pyrimidin-4-yl)morpholine” for “dose”; format: functional, organism-based; settings: time 576.0 hrs

Chain of RAC-beta serine/threonine-protein kinase (P31751 whole entry): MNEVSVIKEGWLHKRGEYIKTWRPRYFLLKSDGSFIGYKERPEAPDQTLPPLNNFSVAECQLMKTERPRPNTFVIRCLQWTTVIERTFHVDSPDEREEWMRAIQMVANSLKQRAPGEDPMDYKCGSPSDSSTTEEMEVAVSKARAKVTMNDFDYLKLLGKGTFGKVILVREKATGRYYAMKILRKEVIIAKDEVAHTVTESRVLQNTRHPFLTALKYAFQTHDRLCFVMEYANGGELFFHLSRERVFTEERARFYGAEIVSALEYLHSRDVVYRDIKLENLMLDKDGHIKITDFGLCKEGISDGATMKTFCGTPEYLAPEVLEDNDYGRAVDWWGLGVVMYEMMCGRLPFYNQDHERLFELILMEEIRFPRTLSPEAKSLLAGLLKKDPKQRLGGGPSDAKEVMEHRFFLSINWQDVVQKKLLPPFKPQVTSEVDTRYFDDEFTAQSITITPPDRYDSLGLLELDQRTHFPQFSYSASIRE
Chain of Interleukin-1 receptor-associated kinase 1 (P51617 whole entry): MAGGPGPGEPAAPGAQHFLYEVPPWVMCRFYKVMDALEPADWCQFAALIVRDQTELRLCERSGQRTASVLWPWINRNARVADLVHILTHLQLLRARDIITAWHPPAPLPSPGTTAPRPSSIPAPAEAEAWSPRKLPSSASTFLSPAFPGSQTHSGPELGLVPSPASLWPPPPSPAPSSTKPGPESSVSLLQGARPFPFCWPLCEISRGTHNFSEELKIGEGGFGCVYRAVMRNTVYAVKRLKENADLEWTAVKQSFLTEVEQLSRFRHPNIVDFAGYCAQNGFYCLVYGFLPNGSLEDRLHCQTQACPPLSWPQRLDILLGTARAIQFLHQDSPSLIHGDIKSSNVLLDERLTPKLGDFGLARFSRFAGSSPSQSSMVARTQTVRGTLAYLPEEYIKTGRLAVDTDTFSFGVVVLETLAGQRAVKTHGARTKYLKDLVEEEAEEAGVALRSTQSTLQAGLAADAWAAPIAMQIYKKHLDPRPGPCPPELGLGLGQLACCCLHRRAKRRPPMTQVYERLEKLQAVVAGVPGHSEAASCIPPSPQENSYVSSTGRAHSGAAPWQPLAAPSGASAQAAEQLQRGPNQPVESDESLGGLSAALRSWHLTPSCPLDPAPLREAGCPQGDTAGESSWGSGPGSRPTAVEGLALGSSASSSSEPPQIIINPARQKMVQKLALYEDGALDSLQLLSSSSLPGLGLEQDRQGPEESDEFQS

- pIC50 [1]: < 5.00
- pIC50 [2]: < 5.00
- pIC50 [3]: < 5.00
- pIC50 [4]: < 5.00
SMILES: O=C(c1ccc(F)c(F)c1Nc1ccc(I)cc1F)N1CC(O)([C@@H]2CCCCN2)C1 [COBIMETINIB]
- inhibition in vivo at 2.5 mg/kg [5]: 4%
- inhibition in vivo at 2.5 mg/kg [6]: 69%
- inhibition in vivo at 5 mg/kg [7]: 51.4%
- Activity [8]: Tde
- Activity [9]: inactive
- Activity [10]: 60%
- Activity [11]: 60%
- Activity [12]: 60%
- inhibition [13]: Active
- inhibition in vivo at 10 mg/kg [14]: 18%
- inhibition in vivo at 20 mg/kg [15]: 87%
- inhibition in vivo at 20 mg/kg [16]: 34%
- inhibition in vivo at 15 mg/kg [17]: 69%
- inhibition in vivo at 15 mg/kg [18]: 156%
- Activity [19]: Active
- Activity [20]: Active
- Activity [21]: Active
- Activity [22]: Active
